22 compounds from ChEMBL document CHEMBL1124232, “Synthesis and biological activities of 4-O-(difluoromethyl)-5-substituted-uracil nucleoside analogues” (J Med Chem, 1988) can be followed below.

In data set [1] the test system is Human alphaherpesvirus 1. Put plainly: Ability to reduce plaque formation of herpes simplex virus type 1 (HSV-1) by 50% in human embryonic lung fibroblast (HELF) cell cultures. The format is functional. The following applies: Human alphaherpesvirus 1, HELF; read-out: ID50 (the source's name). In a few lines: (§1)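 HELF confluent monolayers infected 1 h at 37 °C (about 50–100 plaques per bottle) with HSV-1 clinical isolate strain 77 or TK-deficient HSV-1 B 2006. Then 0.5% w/v methocel overlay with 10% fetal calf serum plus compound, 3 days at 37 °C. Neutral red staining; ID50 in µmol/L read graphically as 50% plaque-number reduction.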

Data set [2] is described as follows: Minimum concentration not causing a microscopically detectable cytotoxic alteration of normal human embryonic lung fibroblast (HELF) morphology. The method, boiled down:
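Semiconfluent HELF monolayers, 24 h post-seeding, exposed 3 days at 37 °C to compound up to 1 mmol/L. Microscopic comparison with untreated controls; toxicity signs were cell detachment, monolayer destruction, or cells remaining semiconfluent. Value is the lowest concentration showing no detectable morphological alteration.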

Data set [3] deals with Human alphaherpesvirus 2. Put plainly: Ability to reduce plaque formation of herpes simplex virus type 2 (HSV-2) by 50% in human embryonic lung fibroblast (HELF) cell cultures. The format is functional. To be noted: Human alphaherpesvirus 2, HELF; read-out: ID50 (the source's name). In a few lines: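 Clinical isolate HSV-2 strain 74 adsorbed 1 h at 37 °C onto confluent HELF monolayers, aiming at 50–100 plaques per bottle. Compound added in methocel (0.5% w/v) overlay containing 10% FCS; 2 days at 37 °C. Plaques visualised with neutral red. ID50 in µmol/L determined graphically as the concentration halving plaque counts.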

Data set [4] relates to Human alphaherpesvirus 1. Put plainly: Ability to reduce plaque formation of TK deficient herpes simplex virus type 1(HSV-1) by 50% in human embryonic lung fibroblast (HELF) cell cultures. The data set is classed as functional. To be noted: Human alphaherpesvirus 1, HELF; read-out: ID50 (the source's name). The method, boiled down:
as §1

The test system of data set [5] is Human betaherpesvirus 5. Kind of data set: Ability to reduce plaque formation of human cytomegalovirus (HCMV) by 50% in human embryonic lung fibroblast (HELF) cell cultures. The format is functional. The following applies: Human betaherpesvirus 5, HELF; read-out: ID50 (the source's name). The method, boiled down: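 Plaque reduction in HELF cells with laboratory HCMV strain Davis, plaques scored 8–12 days post-infection. ID50 is the concentration cutting plaque formation by 50%.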

Data set [6] deals with Human alphaherpesvirus 3. Put plainly: Ability to reduce plaque formation of varicella zoster virus (VZV) by 50% in human embryonic lung fibroblast (HELF) cell cultures. To be noted: Human alphaherpesvirus 3, HELF; read-out: ID50 (the source's name). The format is functional. In a few lines: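 Fresh clinical VZV isolate, strain 3/S.H., in HELF cells. Plaques counted 5–6 days post-infection. ID50 is the concentration reducing plaque formation by 50%.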

The nature of data set [7]: Inhibitory dose for HELF cell proliferation during 3-day treatment period. The format is functional. To be noted: Homo sapiens, 72 h, read-out: ID50 (the source's name).

For `O=c1nc(OC(F)F)c(F)cn1[C@@H]1O[C@H](CO)[C@@H](O)[C@H]1O`, the figures for the IC50 in data set [1] and in data set [3] were 500 µM and greater than 500 µM, respectively. In data set [2], the Toxicity is greater than 500 µM.
On to `Cc1cn([C@@H]2O[C@H](CO)[C@@H](O)[C@@H]2O)c(=O)[nH]c1=O`, for which the IC50 is greater than 500 µM in data set [4]; 0.64 µM in data set [1]; 1.65 µM in data set [3]; greater than 500 µM in data set [5]; 0.53 µM in data set [6]. The compound also yielded a Toxicity in data set [2] greater than 1000 µM.
Turning to `O=c1nc(OC(F)F)ccn1[C@@H]1O[C@H](CO)[C@@H](O)[C@@H]1O`, the IC50 in data set [1] is 430 µM; in data set [3], greater than 1000 µM. This compound registered a Toxicity in data set [2] greater than 1000 µM.
With `O=c1nc(OC(F)F)c(F)cn1[C@@H]1O[C@H](CO)[C@@H](O)[C@@H]1O`, the figures for the IC50 in data set [1] and in data set [3] were 110 µM and 300 µM, respectively. This compound also yielded a Toxicity in data set [2] greater than 500 µM.
On the same counts, the results for `Cc1cn([C@H]2C[C@H](O)[C@@H](CO)O2)c(=O)nc1OC(F)F` are greater than 1000 µM, greater than 1000 µM and greater than 1000 µM.
For `O=c1[nH]c(=O)n(C2O[C@H](CO)[C@@H](O)[C@@H]2O)cc1I` (some centres not stated), in that order: 51 µM, 70 µM and greater than 500 µM.
On the same counts, the results for `O=c1nc(OC(F)F)c(Br)cn1[C@@H]1O[C@H](CO)[C@@H](O)[C@H]1O` are greater than 250 µM, greater than 250 µM and greater than 250 µM.
For the compound `O=c1nc(OC(F)F)c(/C=C/Br)cn1C1O[C@H](CO)[C@@H](O)[C@@H]1O` (some centres not stated), the IC50 in data set [1] was 1.1 µM; in data set [3], greater than 500 µM. This compound returned a Toxicity in data set [2] greater than 500 µM.
For `O=c1nc(OC(F)F)c(I)cn1[C@@H]1O[C@H](CO)[C@@H](O)[C@@H]1O`, the IC50 was determined as 29 µM in data set [1] and 82 µM in data set [3]. In addition, in data set [2], the Toxicity is greater than 1000 µM.
On to `O=c1[nH]c(=O)n([C@H]2C[C@H](O)[C@@H](CO)O2)cc1/C=C/Br` [BRIVUDINE], for which the IC50 in data set [1] was 0.05 µM; in data set [7] it was 170 µM; in data set [3], 27 µM.
With `Cc1cn(C2O[C@H](CO)[C@@H](O)[C@@H]2O)c(=O)nc1OC(F)F` (some centres not stated), the IC50 in data set [4] was greater than 500 µM; in data set [1], 0.8 µM; in data set [3] it was 3 µM; in data set [5], greater than 500 µM; in data set [6], 1 µM. This compound gave a Toxicity in data set [2] greater than 1000 µM.
`O=c1nc(OC(F)F)ccn1[C@@H]1O[C@H](CO)[C@@H](O)[C@H]1O`: the IC50 in data set [1] and in data set [3] was greater than 1000 µM in each case. In addition, in data set [2], the Toxicity was greater than 1000 µM.
`CCc1cn([C@H]2C[C@H](O)[C@@H](CO)O2)c(=O)nc1OC(F)F`: the IC50 in data set [1] and in data set [3] was greater than 1000 µM throughout. Besides, the Toxicity in data set [2] was greater than 1000 µM.
`O=c1nc(OC(F)F)c(Br)cn1[C@H]1C[C@H](O)[C@@H](CO)O1`: the IC50 is 130 µM in data set [1] and greater than 500 µM in data set [3]. The compound also had a Toxicity in data set [2] greater than 500 µM.
As to `CCc1cn(C2O[C@H](CO)[C@@H](O)[C@@H]2O)c(=O)nc1OC(F)F` (some centres not stated), the IC50 is 27 µM in data set [1] and 210 µM in data set [3]. In addition, in data set [2], the Toxicity was greater than 500 µM.
As to `Nc1nc2c(ncn2COCCO)c(=O)[nH]1` [ACYCLOVIR], the IC50 was 0.48 µM in data set [1], 360 µM in data set [7] and 1.6 µM in data set [3].
`O=c1[nH]c(=O)n([C@H]2C[C@H](O)[C@@H](CO)O2)cc1Br` [BROXURIDINE]: the IC50 in data set [1] stood at 0.8 µM; in data set [3], 1.4 µM. This compound had a Toxicity in data set [2] greater than 1000 µM.
`CCc1cn([C@H]2C[C@H](O)[C@@H](CO)O2)c(=O)[nH]c1=O` [EDOXUDINE]: the IC50 in data set [1] was determined as 10 µM; in data set [3] it was 14.5 µM. In data set [2], the Toxicity is greater than 1000 µM.
For `O=c1nc(OC(F)F)c(I)cn1[C@@H]1O[C@H](CO)[C@@H](O)[C@H]1O`, in that order: greater than 500 µM, greater than 500 µM and greater than 500 µM.
Turning to `O=c1[nH]c(=O)n([C@@H]2O[C@H](CO)[C@@H](O)[C@H]2O)cc1/C=C/Br`, the IC50 in data set [1] is 0.115 µM; in data set [7], greater than 1000 µM; in data set [3] it was 49 µM.
Regarding `O=c1nc(OC(F)F)c(Br)cn1[C@@H]1O[C@H](CO)[C@@H](O)[C@@H]1O`, the IC50 in data set [1] came to 3.6 µM; in data set [3] it was 17.6 µM. Further, in data set [2], the Toxicity is greater than 1000 µM.
With `O=c1[nH]c(=O)n([C@@H]2O[C@H](CO)[C@@H](O)[C@@H]2O)cc1Br`, the IC50 was found to be 1.35 µM in data set [1] and 7.9 µM in data set [3]. Moreover, the Toxicity in data set [2] is greater than 1000 µM.
